In ChEMBL document CHEMBL3860038, “Discovery of (R,E)-N-(7-Chloro-1-(1-[4-(dimethylamino)but-2-enoyl]azepan-3-yl)-1H-benzo[d]imidazol-2-yl)-2-methylisonicotinamide (EGF816), a Novel, Potent, and WT Sparing Covalent Inhibitor of Oncogenic (L858R, ex19del) and Resistant (T790M) EGFR Mutants for the Treatment of EGFR Mutant …” (J Med Chem, 2016):
pIC50: −log10 of the molar value.

Key:
[1] = target: Cytochrome P450 3A4 (Homo sapiens, UniProt P08684); assay: Inhibition of CYP3A4 (unknown origin); assay type: ADME
[2] = Drug metabolism in rat liver microsomes assessed as oxidation at 7-methyl groups; assay type: ADME
[3] = Inhibition of EGFR E746 to A750 deletion mutant phosphorylation in human patient derived HCC827 cells incubated for 3 hrs by ELISA method; assay type: cell-based; conditions: HCC827, 3 h
Outline: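 HCC827 cells plated at 7500/well in 5% FBS/RPMI and left overnight at 37 °C. Then 3 h with a 12-point compound dilution series, no EGF stimulation. Lysed in Triton/protease/phosphatase-inhibitor buffer. Phospho-EGFR (Y1173) read by sandwich ELISA: anti-EGFR capture, anti-phospho-EGFR, anti-rabbit-HRP, chemiluminescence. IC50 from at least duplicates.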

[4] = Drug metabolism in human liver microsomes assessed as oxidation at 7-methyl groups; assay type: ADME
[5] = Drug metabolism in human liver microsomes assessed as oxidation at acrylate groups; assay type: ADME
[6] = Drug metabolism in mouse liver microsomes assessed as oxidation at 7-methyl groups; assay type: ADME
[7] = target: Epidermal growth factor receptor (Homo sapiens, UniProt P00533, L858R); assay: Inhibition of EGFR L858R mutant phosphorylation in human patient derived H3255 cells incubated for 3 hrs by ELISA method; assay type: cell-based
[8] = Glutathione reactivity assessed as GSH adduct formation incubated for 1 hr using 10 mM glutathione
Outline: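 Compound incubated 1 h with 10 mM glutathione; GSH adduct formation measured.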

[9] = Oral bioavailability in balb/c mouse at 20 mg/kg by liquid chromatography-tandem mass spectrometry; assay type: ADME, organism-based; conditions: in vivo
Outline: (§1)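 Rodent PK in male balb/c mice and male Wistar rats; plasma drug levels by LC-MS/MS. Mouse oral dosing at 20 mg/kg, with compounds given as a 0.5% methylcellulose/0.5% Tween 80 suspension or as solutions (PEG300/D5W, or ethanol/PEG300 with Solutol or D5W), depending on compound.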

[10] = Clearance in balb/c mouse at 5 mg/kg, iv by liquid chromatography-tandem mass spectrometry; assay type: ADME, organism-based; conditions: in vivo; outline: as §1
[11] = Drug metabolism in rat liver microsomes assessed as oxidation at acrylate groups; assay type: ADME
[12] = Drug metabolism in mouse liver microsomes assessed as oxidation at acrylate groups; assay type: ADME
[13] = Intrinsic clearance in mouse liver microsomes; assay type: ADME; conditions: read-out: CLH
[14] = Aqueous solubility of the compound at pH 6.8; assay type: physicochemical
[15] = AUC in balb/c mouse at 20 mg/kg, po by liquid chromatography-tandem mass spectrometry; assay type: ADME, organism-based; conditions: in vivo; outline: as §1
[16] = target: Epidermal growth factor receptor (Homo sapiens, UniProt P00533); assay: Inhibition of wild type EGFR phosphorylation in human HaCaT cells incubated for 3 hrs by ELISA method; assay type: cell-based
[17] = target: Cytochrome P450 2C9 (Homo sapiens, UniProt P11712); assay: Inhibition of CYP2C9 (unknown origin); assay type: ADME
[18] = target: Epidermal growth factor receptor (Homo sapiens, UniProt P00533, L858R/T790M); assay: Inhibition of EGFR L858R/T790M mutant phosphorylation in human patient derived H1975 cells incubated for 3 hrs by ELISA method; assay type: cell-based
[19] = Intrinsic clearance in human liver microsomes; assay type: ADME; conditions: read-out: CLH
[20] = target: Cytochrome P450 2D6 (Homo sapiens, UniProt P10635); assay: Inhibition of CYP2D6 (unknown origin); assay type: ADME
[21] = species: Homo sapiens; assay: Antitumor activity in NSCLC patient assessed as response rate; assay type: functional
[22] = Mean residence time in Wistar rat at 3 mg/kg, iv by liquid chromatography-tandem mass spectrometry; assay type: ADME, organism-based; conditions: in vivo
[23] = Mean residence time in balb/c mouse at 5 mg/kg, iv by liquid chromatography-tandem mass spectrometry; assay type: ADME, organism-based; conditions: in vivo
[24] = Clearance in balb/c mouse at 5 mg/kg, iv by liquid chromatography-tandem mass spectrometry relative to liver blood flow; assay type: ADME, organism-based; conditions: in vivo
[25] = AUC in Wistar rat at 10 mg/kg, po by liquid chromatography-tandem mass spectrometry; assay type: ADME, organism-based; conditions: in vivo; outline: as §1
[26] = Time duration during which free plasma concentration stays above in-vitro IC50 level in human NCI-H1975 cells xenografted Foxn1 nude mouse at 50 mg/kg, po qd for 5 days; assay type: ADME, organism-based; conditions: in vivo, 120 h
Outline: (§2)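 H1975 xenografts in Foxn1 nude mice, oral dosing once daily for 5 days. Plasma sampled after the last dose on day 5, at 30 min, 3 h, 7 h and 24 h. Free drug exposure was compared with in vitro cellular IC50 across the dosing interval.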

[27] = Oral bioavailability in Wistar rat at 10 mg/kg by liquid chromatography-tandem mass spectrometry; assay type: ADME, organism-based; conditions: in vivo; outline: as §1
[28] = test system: Mus musculus; assay: Toxicity in human NCI-H1975 cells xenografted Foxn1 nude mouse assessed as change in body weight at 50 mg/kg, po qd for 5 days (reference value: […]); assay type: organism-based; conditions: in vivo, 120 h
[29] = Volume of distribution at steady state in Wistar rat at 3 mg/kg, iv by liquid chromatography-tandem mass spectrometry; assay type: ADME, organism-based; conditions: in vivo, read-out: Vdss
Outline: (§3)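 Male animals (balb/c mice or Wistar rats) were used. Compound levels in plasma were measured by LC-MS/MS.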

[30] = Antitumor activity against human NCI-H1975 cells xenografted in Foxn1 nude mouse assessed as reduction in tumor volume at 25 mg/kg, po qd for 5 days relative to untreated control; assay type: functional
Outline: (§4)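 Female Foxn1 nude mice, H1975 cells inoculated subcutaneously. Randomized into groups once tumors reached 150−200 mm³, then dosed by oral gavage once daily for 5 days in 0.5% MC/0.5% Tween80 suspension (10 μL/g). Tumor volumes by caliper, (length × width × width)/2. %T/C = 100 × ΔT/ΔC, or % regression = 100 × ΔT/T_initial when ΔT < 0. Body weight recorded daily.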

[31] = species: Homo sapiens; assay: Antitumor activity in NSCLC patient assessed as disease control rate; assay type: functional
[32] = Antitumor activity against human NCI-H1975 cells xenografted in Foxn1 nude mouse assessed as reduction in tumor volume at 50 mg/kg, po qd for 5 days relative to untreated control; assay type: functional; outline: as §4
[33] = test system: Mus musculus; assay: Toxicity in human NCI-H1975 cells xenografted Foxn1 nude mouse assessed as change in body weight at 25 mg/kg, po qd for 5 days (reference value: […]); assay type: organism-based; conditions: in vivo, 120 h
[34] = Volume of distribution at steady state in balb/c mouse at 5 mg/kg, iv by liquid chromatography-tandem mass spectrometry; assay type: ADME, organism-based; conditions: in vivo, read-out: Vdss; outline: as §3
[35] = Clearance in Wistar rat at 3 mg/kg, iv by liquid chromatography-tandem mass spectrometry relative to liver blood flow; assay type: ADME, organism-based; conditions: in vivo
[36] = Cmax in Wistar rat at 10 mg/kg, po by liquid chromatography-tandem mass spectrometry; assay type: ADME, organism-based; parameters: dose 10 mg/kg, route oral; conditions: in vivo; outline: as §1
[37] = AUC in balb/c mouse at 5 mg/kg, iv by liquid chromatography-tandem mass spectrometry; assay type: ADME, organism-based; conditions: in vivo
[38] = AUC in Wistar rat at 3 mg/kg, iv by liquid chromatography-tandem mass spectrometry; assay type: ADME, organism-based; conditions: in vivo
[39] = Cmax in balb/c mouse at 20 mg/kg, po by liquid chromatography-tandem mass spectrometry; assay type: ADME, organism-based; parameters: dose 20 mg/kg, route oral; conditions: in vivo; outline: as §1
[40] = Tmax in Wistar rat at 10 mg/kg, po by liquid chromatography-tandem mass spectrometry; assay type: ADME, organism-based; conditions: in vivo; outline: as §1
[41] = Tmax in balb/c mouse at 20 mg/kg, po by liquid chromatography-tandem mass spectrometry; assay type: ADME, organism-based; conditions: in vivo; outline: as §1
[42] = Clearance in Wistar rat at 3 mg/kg, iv by liquid chromatography-tandem mass spectrometry; assay type: ADME, organism-based; conditions: in vivo; outline: as §1
[43] = Time duration during which free plasma concentration stays above in-vitro IC50 level in human NCI-H1975 cells xenografted Foxn1 nude mouse at 25 mg/kg, po qd for 5 days; assay type: ADME, organism-based; conditions: in vivo, 120 h; outline: as §2

Sequence of Cytochrome P450 2D6 (P10635 whole entry): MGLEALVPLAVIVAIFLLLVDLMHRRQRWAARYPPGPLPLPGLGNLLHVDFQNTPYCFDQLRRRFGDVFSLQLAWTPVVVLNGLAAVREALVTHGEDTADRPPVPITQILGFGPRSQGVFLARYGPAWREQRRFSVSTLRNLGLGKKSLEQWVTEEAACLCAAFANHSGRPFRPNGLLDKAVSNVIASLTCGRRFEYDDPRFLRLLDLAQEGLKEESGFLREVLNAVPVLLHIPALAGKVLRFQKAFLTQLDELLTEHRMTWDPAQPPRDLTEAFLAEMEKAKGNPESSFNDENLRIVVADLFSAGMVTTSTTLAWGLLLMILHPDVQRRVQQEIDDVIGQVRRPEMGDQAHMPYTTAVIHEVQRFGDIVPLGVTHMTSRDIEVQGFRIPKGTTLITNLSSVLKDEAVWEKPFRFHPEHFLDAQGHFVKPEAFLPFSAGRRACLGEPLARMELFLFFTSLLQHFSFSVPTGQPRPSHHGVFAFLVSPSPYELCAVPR
Sequence of Cytochrome P450 2C9 (P11712 whole entry): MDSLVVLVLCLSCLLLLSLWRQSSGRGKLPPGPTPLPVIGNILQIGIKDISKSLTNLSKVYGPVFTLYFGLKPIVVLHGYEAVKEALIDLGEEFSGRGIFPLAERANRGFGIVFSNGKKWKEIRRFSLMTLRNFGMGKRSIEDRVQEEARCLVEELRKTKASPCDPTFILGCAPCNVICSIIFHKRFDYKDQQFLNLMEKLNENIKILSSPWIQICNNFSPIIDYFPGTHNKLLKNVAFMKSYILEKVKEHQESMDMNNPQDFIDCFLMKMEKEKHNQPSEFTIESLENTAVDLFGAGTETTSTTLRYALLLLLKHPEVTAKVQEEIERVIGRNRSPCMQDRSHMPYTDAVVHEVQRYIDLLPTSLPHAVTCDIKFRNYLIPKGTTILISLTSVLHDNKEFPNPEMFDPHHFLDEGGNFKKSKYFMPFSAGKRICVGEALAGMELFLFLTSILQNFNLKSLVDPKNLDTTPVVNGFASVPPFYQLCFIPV
Sequence of Cytochrome P450 3A4 (P08684 whole entry): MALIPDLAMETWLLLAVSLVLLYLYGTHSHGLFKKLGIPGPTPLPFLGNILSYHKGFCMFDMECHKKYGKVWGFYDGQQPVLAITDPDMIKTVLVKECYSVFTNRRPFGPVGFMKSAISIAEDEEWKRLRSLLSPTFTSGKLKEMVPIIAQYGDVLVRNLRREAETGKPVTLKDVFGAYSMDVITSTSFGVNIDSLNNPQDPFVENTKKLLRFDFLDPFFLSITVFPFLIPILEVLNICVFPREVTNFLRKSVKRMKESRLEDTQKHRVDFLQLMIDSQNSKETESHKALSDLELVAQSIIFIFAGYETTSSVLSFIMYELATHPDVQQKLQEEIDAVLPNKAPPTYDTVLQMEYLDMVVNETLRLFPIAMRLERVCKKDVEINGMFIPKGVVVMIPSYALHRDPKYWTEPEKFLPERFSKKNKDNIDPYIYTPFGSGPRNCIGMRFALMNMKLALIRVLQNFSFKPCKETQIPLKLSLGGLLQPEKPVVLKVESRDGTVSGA
Sequence of Epidermal growth factor receptor (Homo sapiens, UniProt P00533, L858R/T790M) (P00533 25-1210 T790M/L858R limits assumed): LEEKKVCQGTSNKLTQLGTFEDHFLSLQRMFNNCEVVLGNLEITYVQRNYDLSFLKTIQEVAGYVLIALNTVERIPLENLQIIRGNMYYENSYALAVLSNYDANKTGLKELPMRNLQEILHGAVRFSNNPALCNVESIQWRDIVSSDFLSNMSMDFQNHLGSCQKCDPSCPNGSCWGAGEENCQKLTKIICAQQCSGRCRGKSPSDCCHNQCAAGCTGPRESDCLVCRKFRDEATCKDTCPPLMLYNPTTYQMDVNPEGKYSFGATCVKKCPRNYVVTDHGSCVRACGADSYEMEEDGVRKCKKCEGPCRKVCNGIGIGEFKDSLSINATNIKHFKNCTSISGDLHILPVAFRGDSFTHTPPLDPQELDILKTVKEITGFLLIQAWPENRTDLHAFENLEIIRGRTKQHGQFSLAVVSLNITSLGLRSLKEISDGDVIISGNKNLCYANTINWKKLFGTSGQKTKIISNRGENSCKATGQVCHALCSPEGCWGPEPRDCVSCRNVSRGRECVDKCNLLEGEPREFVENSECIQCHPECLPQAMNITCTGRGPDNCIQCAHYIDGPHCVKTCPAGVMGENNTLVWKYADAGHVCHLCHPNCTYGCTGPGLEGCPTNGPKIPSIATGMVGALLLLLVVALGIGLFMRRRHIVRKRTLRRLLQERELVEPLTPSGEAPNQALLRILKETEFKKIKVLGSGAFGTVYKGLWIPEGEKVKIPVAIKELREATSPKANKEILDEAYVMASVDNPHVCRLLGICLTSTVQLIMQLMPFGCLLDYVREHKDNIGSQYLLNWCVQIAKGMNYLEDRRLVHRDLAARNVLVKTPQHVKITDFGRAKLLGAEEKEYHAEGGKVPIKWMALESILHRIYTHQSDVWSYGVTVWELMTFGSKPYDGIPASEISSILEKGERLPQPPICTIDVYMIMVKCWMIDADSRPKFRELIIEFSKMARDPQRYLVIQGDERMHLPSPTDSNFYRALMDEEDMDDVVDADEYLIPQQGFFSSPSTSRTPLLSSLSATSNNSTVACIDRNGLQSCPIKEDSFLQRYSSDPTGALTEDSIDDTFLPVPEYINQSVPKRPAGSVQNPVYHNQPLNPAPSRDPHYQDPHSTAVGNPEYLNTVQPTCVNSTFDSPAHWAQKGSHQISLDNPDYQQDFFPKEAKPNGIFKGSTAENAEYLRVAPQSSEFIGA
Sequence of Epidermal growth factor receptor (Homo sapiens, UniProt P00533, L858R) (P00533 25-1210 L858R limits assumed): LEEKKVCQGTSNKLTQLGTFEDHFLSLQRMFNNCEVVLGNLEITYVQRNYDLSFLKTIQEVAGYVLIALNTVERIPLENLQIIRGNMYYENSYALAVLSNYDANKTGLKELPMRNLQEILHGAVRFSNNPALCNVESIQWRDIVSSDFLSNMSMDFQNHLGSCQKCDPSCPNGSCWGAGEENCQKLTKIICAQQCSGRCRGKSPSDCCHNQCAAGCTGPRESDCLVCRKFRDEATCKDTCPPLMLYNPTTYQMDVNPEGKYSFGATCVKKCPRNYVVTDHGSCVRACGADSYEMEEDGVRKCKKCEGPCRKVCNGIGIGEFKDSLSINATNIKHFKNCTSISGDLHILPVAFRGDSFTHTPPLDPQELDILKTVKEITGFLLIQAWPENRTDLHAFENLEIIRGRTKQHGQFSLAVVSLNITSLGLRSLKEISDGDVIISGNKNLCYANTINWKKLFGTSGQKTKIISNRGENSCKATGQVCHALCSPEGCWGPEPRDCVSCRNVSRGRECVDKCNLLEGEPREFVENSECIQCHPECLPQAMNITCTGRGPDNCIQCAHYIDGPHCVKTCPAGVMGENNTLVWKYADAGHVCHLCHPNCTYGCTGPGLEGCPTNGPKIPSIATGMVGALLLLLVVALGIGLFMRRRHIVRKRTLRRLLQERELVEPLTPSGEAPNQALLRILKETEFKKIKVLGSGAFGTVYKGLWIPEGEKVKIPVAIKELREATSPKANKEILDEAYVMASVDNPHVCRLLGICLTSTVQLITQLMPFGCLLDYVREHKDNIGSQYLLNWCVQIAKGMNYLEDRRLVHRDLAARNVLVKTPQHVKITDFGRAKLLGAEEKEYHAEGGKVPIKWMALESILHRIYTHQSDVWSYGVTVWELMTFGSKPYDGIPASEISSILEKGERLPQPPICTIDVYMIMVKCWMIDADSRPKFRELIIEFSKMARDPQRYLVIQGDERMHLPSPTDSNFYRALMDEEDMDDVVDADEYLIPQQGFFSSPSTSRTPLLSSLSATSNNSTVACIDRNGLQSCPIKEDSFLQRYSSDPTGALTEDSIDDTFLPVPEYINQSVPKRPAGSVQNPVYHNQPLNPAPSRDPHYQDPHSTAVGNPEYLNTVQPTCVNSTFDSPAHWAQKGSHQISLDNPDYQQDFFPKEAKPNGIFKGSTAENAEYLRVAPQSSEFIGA
Sequence of Epidermal growth factor receptor (Homo sapiens, UniProt P00533) (P00533 whole entry): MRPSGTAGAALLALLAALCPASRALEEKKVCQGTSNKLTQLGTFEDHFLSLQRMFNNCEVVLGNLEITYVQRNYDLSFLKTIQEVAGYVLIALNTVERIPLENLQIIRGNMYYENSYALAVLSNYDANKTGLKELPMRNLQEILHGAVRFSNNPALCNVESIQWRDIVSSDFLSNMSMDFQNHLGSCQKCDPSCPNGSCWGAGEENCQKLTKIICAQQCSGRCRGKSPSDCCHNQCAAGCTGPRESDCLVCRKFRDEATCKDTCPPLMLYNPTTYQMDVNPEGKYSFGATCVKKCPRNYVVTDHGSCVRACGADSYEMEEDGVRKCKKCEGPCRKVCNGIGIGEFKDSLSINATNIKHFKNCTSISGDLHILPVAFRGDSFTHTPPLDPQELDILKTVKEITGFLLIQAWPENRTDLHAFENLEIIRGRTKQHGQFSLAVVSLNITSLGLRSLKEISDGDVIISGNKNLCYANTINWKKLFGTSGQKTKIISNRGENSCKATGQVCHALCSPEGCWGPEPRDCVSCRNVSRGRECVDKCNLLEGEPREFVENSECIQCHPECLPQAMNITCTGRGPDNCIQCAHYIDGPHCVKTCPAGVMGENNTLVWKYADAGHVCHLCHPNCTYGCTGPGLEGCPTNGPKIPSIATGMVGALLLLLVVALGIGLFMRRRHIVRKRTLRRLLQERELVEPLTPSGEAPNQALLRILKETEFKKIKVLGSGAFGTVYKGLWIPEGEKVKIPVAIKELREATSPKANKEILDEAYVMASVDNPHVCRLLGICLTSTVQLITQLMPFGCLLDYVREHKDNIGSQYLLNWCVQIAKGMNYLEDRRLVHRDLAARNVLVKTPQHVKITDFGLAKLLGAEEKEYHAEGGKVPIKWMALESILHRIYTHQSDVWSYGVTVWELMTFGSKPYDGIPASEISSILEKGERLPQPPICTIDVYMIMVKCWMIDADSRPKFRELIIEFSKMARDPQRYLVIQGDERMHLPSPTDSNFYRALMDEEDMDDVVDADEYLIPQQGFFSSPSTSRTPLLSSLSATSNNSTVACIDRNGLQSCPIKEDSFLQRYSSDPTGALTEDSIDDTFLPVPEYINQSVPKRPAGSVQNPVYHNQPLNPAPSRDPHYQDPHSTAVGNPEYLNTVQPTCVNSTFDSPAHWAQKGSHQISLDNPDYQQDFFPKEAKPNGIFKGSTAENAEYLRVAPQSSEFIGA

Compound: C=CC(=O)N1CCCC[C@@H](n2c(NC(=O)c3cccc(C(F)(F)F)c3)nc3cccc(C)c32)C1
- pIC50 [1]: 5.46
- Drug metabolism [2]: Metabolite_Detected
- pIC50 [3]: 8.41
- Drug metabolism [4]: Metabolite_Detected
- Drug metabolism [5]: Metabolite_Detected
- Drug metabolism [6]: Metabolite_Detected
- pIC50 [7]: 7.83
- Drug metabolism [8]: < 5%
- bioavailability [9]: 6%
- clearance [10]: 54 mL/min/kg
- Drug metabolism [11]: Metabolite_Detected
- Drug metabolism [12]: Metabolite_Detected
- microsomal CLint [13]: 245 µL/min/mg
- solubility [14]: < 2 µM
- AUC [15]: 0.808 µM·h
- pIC50 [16]: 6.60
- pIC50 [17]: 5.47
- pIC50 [18]: 8.86
- microsomal CLint [19]: 83 µL/min/mg
- pIC50 [20]: < 4.60

Compound: Cc1cc(C(=O)Nc2nc3cccc(Cl)c3n2[C@@H]2CCCCN(C(=O)/C=C/CN(C)C)C2)ccn1 [NAZARTINIB]
- Activity [21]: 60%
- pIC50 [1]: < 4.60
- MRT [22]: 2.6 h
- MRT [23]: 1.5 h
- CL [24]: 35%
- pIC50 [3]: 8.82
- AUC [25]: 12 µM·h
- Time [26]: <= 14 hr
- bioavailability [9]: 60%
- clearance [10]: 31.6 mL/min/kg
- bioavailability [27]: 55%
- Activity [28]: 3.8%
- Vd [29]: 2.4 L/kg
- microsomal CLint [13]: 66 µL/min/mg
- solubility [14]: > 175 µM
- AUC [15]: 12.8 µM·h
- T/C [30]: -32%
- Activity [31]: 93%
- T/C [32]: -72%
- Activity [33]: 5.3%
- Vd [34]: 2.8 L/kg
- CL [35]: 30%
- Cmax [36]: 987 nM
- AUC [37]: 5.34 µM·h
- pIC50 [17]: < 4.60
- AUC [38]: 6.53 µM·h
- Cmax [39]: 2940 nM
- Tmax [40]: 3 h
- Tmax [41]: 0.83 h
- microsomal CLint [19]: 34 µL/min/mg
- clearance [42]: 15.7 mL/min/kg
- Time [43]: <= 14 hr
- pIC50 [20]: 5.15
